# Measurements from ChEMBL document CHEMBL4052605, “Lissoclibadin 1, a Polysulfur Aromatic Alkaloid from the Indonesian Ascidian Lissoclinum cf. badium, Induces Caspase-Dependent Apoptosis in Human Colon Cancer Cells and Suppresses Tumor Growth in Nude Mice” (J Nat Prod, 2017).
# Key:
# Format in all cases: functional, cell-based
# [1] = tested on: HCT-15; assay: Antiproliferative activity against human HCT15 cells after 24 hrs by WST-1 assay; settings: HCT-15, 24 h
# Outline: (§1)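 WST-1 viability assay. Cells seeded at 5 × 10^3 per well and grown 24 h, then given lissoclibadins at 0.1−40 μM (etoposide 1.0−100 μM) in triplicate for 24 h. WST-1 added and absorbance read 4 h later at 450 nm, background subtracted at 650 nm. Viability expressed as % of control; IC50 taken as 50% inhibition of viability. Three experiments, mean ± SD.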
# [2] = tested on: HeLa S3; assay: Antiproliferative activity against human HeLaS3 cells after 24 hrs by WST-1 assay; settings: HeLa S3, 24 h; outline: as §1
# [3] = tested on: MCF7; assay: Antiproliferative activity against human MCF7 cells after 24 hrs by WST-1 assay; settings: MCF7, 24 h; outline: as §1
# [4] = tested on: NCI-H28; assay: Antiproliferative activity against human NCI-H28 cells after 24 hrs by WST-1 assay; settings: NCI-H28, 24 h; outline: as §1
IC50 [1] [µM],IC50 [2] [µM],SMILES,IC50 [3] [µM],IC50 [4] [µM]
4.9,6.3,COc1c(OC)c2c(c(CCN(C)C)c1SC)SSc1c(CCN(C)C)c(SC)c(OC)c(OC)c1SSc1c(OC)c(OC)c(SC)c(CCN(C)C)c1SSc1c(CCN(C)C)c(SC)c(OC)c(OC)c1SS2,11.8,7.1
15.7,14.2,COc1cc(CCN(C)C)c2c(c1O)SSc1c(CCN(C)C)cc(OC)c(O)c1SS2 [LISSOCLIBADIN 7],–,–

SMILES,IC50 [1] [µM],IC50 [2] [µM],IC50 [3] [µM],IC50 [4] [µM]
COc1cc(CCN(C)C)c2c(c1O)SSSSS2 [ISOLISSOCLINOTOXIN B],4.2,5.9,6.4,6.4
